Measured values published in ChEMBL document CHEMBL2417530, “Coumarin derivatives protect against ischemic brain injury in rats” (Eur J Med Chem, 2013).

Legend:
PC-12 = assay: Neuroprotective activity in rat PC12 cells assessed as attenuation of oxygen-glucose deprivation-induced cellular damage at 10 uM by MTT assay relative to control; type: functional
How it was run: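 PC12 cells were seeded at 5×10^3/well for 24 h. OGD insult was low-glucose medium plus 5 mM sodium dithionite for 24 h, given together with 10 µM compound. MTT (5 mg/mL) was added for 4 h and absorbance read at 570 nm. Viability was expressed as % of full-medium control; n = 3.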

[1] = Cytotoxicity against rat PC12 cells assessed as cell proliferation at 10 uM by MTT assay relative to control; type: cell-based, PC-12; details: read-out: Activity
How it was run: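 PC12 cells were grown in DMEM with 5% FBS, 5% horse serum and 2 mM glutamine at 37 °C, 5% CO2. They were seeded at 5×10^3 cells/well for 24 h, then exposed to 10 µM compound in full medium. Viability was read by MTT (5 mg/mL, 4 h) at 570 nm as % of control absorbance; n = 3.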

| Compound | Activity (PC-12) [%] | viability at 10 µM [1] [%] |
| --- | --- | --- |
| Cc1c(CC(=O)N2CCN(C)CC2)c(=O)oc2cc(O)cc(O)c12 | 46.7 | 97.7 |
| Cc1c(N2CCN(C)CC2)c(=O)oc2cc(O)cc(OC(C)C)c12 | 51.8 | 119 |
| Cc1c(N2CCN(C(=O)NCc3ccccc3)CC2)c(=O)oc2cc(O)cc(O)c12 | 49.6 | 102 |
| Cc1c(N2CCNCC2)c(=O)oc2cc(O)cc(O)c12 | 46.4 | 96.3 |
| Cc1c(CCN2CCN(C)CC2)c(=O)oc2cc(O)cc(O)c12 | 45.9 | 102 |
| Cc1c(N2CCN(Cc3cc4c(cc3Cl)OCO4)CC2)c(=O)oc2cc(O)cc(O)c12 | 44.6 | 97.2 |
| Cc1c(N2CCN(C)CC2)c(=O)oc2cc(O)cc(OC3CCN(C(=O)OC(C)(C)C)CC3)c12 | 51.5 | 137 |
| Cc1c(N2CCN(C(c3ccc(F)cc3)c3ccc(F)cc3)CC2)c(=O)oc2cc(O)cc(O)c12 | 47.8 | 102 |
| Cc1c(N2CCN(C)CC2)c(=O)oc2cc(O)cc(OC3CCCC3)c12 | 33.8 | 181 |
| CC(=O)Oc1cc(OC(C)=O)c2c(C)c(N3CCN(C)CC3)c(=O)oc2c1 | 46.6 | 102 |
| Cc1c(N2CCN(C)CC2)c(=O)oc2cc(OCCN3CCCC3)ccc12 | 44.9 | 104 |
| Cc1ccc(COc2cc(O)cc3oc(=O)c(N4CCN(C)CC4)c(C)c23)c(C)c1 | 27.3 | 51.6 |
| CCCCCCCNC(=O)N1CCN(c2c(C)c3c(O)cc(O)cc3oc2=O)CC1 | 43.4 | 99.3 |
| COc1ccccc1N1CCN(c2c(C)c3c(O)cc(O)cc3oc2=O)CC1 | 46.8 | 102 |
| Cc1c(N2CCN(C)CC2)c(=O)oc2cc(O)cc(OCCNC(=O)OC(C)(C)C)c12 | 23.4 | 132 |
| Cc1c(N2CCN(S(=O)(=O)c3ccccc3)CC2)c(=O)oc2cc(O)cc(O)c12 | 49.7 | 97.4 |
| Cc1c(N2CCN(C)CC2)c(=O)oc2cc(O)ccc12 | 44.8 | 99 |
| Cc1c(N2CCN(C)CC2)c(=O)oc2cc(O)cc(OC3CCN(C)CC3)c12 | 19.9 | 139 |
| Cc1c(N2CCN(C)CC2)c(=O)oc2cc3c(cc12)OCO3 | 47.9 | 101 |

| Compound | Activity (PC-12) [%] | viability at 10 µM [1] [%] |
| --- | --- | --- |
| CCN1CCN(c2c(C)c3c(O)cc(O)cc3oc2=O)CC1 | 46.4 | 101 |
| Cc1cc(O)c2c(C)c(N3CCN(C)CC3)c(=O)oc2c1 | 47.3 | 99.5 |
| Cc1c(N2CCN(C)CC2)c(=O)oc2cc(OCCN3CCOCC3)ccc12 | 49.3 | 101 |
| COc1ccc2c(C)c(N3CCN(C)CC3)c(=O)oc2c1 | 43.7 | 100 |
| Cc1c(N2CCN(C)CC2)c(=O)oc2cc(O)cc(OC3CCOC3)c12 (configuration not stated) | 52 | 107 |
| Cc1c(N2CCN(C(=O)Nc3ccc(OC(F)(F)F)cc3)CC2)c(=O)oc2cc(O)cc(O)c12 | 48.7 | 99.5 |
| Cc1c(N2CCN(C)CC2)c(=O)oc2cc(O)cc(O)c12 | 52.7 | 107 |
| Cc1c(N2CCN(C(=O)CCl)CC2)c(=O)oc2cc(O)cc(O)c12 | 48.1 | 97.4 |
| Cc1c(CCC(=O)N2CCN(C)CC2)c(=O)oc2cc(O)cc(O)c12 | 46.1 | 97.5 |
| CCOc1cc(O)cc2oc(=O)c(N3CCN(C)CC3)c(C)c12 | 33.9 | 167 |
| Cc1c(N2CCN(C)CC2)c(=O)oc2cc(O)cc(OC3CCCCC3)c12 | 36.1 | 177 |
| Cc1c(N2CCN(C)CC2)c(=O)oc2cc(O)cc(OCCN3CCOCC3)c12 | 56.9 | 108 |
| Cc1c(N2CCN(C(=S)Nc3cccc(F)c3)CC2)c(=O)oc2cc(O)cc(O)c12 | 48.8 | 101 |
| CCOc1ccc2c(C)c(N3CCN(C)CC3)c(=O)oc2c1 | 45.6 | 101 |
| CC(=O)Nc1ccc(S(=O)(=O)N2CCN(c3c(C)c4c(O)cc(O)cc4oc3=O)CC2)cc1 | 44.5 | 98.1 |
| COc1ccc(COc2ccc3c(C)c(N4CCN(C)CC4)c(=O)oc3c2)cc1 | 44.2 | 136 |
| Cc1c(N2CCN(C)CC2)c(=O)oc2cc(O)cc(OCCCNC(=O)OC(C)(C)C)c12 | 15.8 | 153 |
| Cc1c(N2CCN(C)CC2)c(=O)oc2cc(O)cc(OCc3nccs3)c12 | 54.7 | 108 |
| CCC1CCC(Oc2ccc3c(C)c(N4CCN(C)CC4)c(=O)oc3c2)CC1 (configuration not stated) | 49.2 | 101 |

| Compound | Activity (PC-12) [%] | viability at 10 µM [1] [%] |
| --- | --- | --- |
| Cc1c(N2CCN(C)CC2)c(=O)oc2cc(O)cc(OCCN)c12 | 49.2 | 104 |
| Cc1c(N2CCN(C(=O)Nc3ccc(F)cc3)CC2)c(=O)oc2cc(O)cc(O)c12 | 46.3 | 104 |
| Cc1c(N2CCN(C)CC2)c(=O)oc2cc(O)cc(OCCc3cccs3)c12 | 39.1 | 178 |
| COc1cc(OC)c2c(C)c(N3CCN(C)CC3)c(=O)oc2c1 | 49.6 | 100 |
| Cc1c(N2CCN(C)CC2)c(=O)oc2cc(O)cc(OCCN(C)C)c12 | 61.5 | 104 |
| Cc1c(N2CCN(C)CC2)c(=O)oc2cc(O)cc(OCCN3CCCCC3)c12 | 24.9 | 144 |
| Cc1c(N2CCN(C(=O)C(F)(F)F)CC2)c(=O)oc2cc(O)cc(O)c12 | 49.3 | 97.4 |
| Cc1c(N2CCN(Cc3ccccc3)CC2)c(=O)oc2cc(O)cc(O)c12 | 44.4 | 100 |
| Cc1cccc(N2CCN(c3c(C)c4c(O)cc(O)cc4oc3=O)CC2)c1C | 47.1 | 103 |
| Cc1c(N2CCN(C)CC2)c(=O)oc2cc(O)cc(OCCN3CCCC3)c12 | 48.2 | 135 |
| Cc1c(N2CCN(C(=O)/C=C/c3ccccc3)CC2)c(=O)oc2cc(O)cc(O)c12 | 45.9 | 104 |
| CCCCOc1cc(O)cc2oc(=O)c(N3CCN(C)CC3)c(C)c12 | 46.2 | 197 |
| Cc1c(N2CCN(c3cccc(C(F)(F)F)c3)CC2)c(=O)oc2cc(O)cc(O)c12 | 46.5 | 103 |
| CCCCNC(=S)N1CCN(c2c(C)c3c(O)cc(O)cc3oc2=O)CC1 | 48.9 | 103 |
| Cc1ccc(S(=O)(=O)NCCOc2cc(O)cc3oc(=O)c(N4CCN(C)CC4)c(C)c23)cc1 | 45.1 | 140 |
| Cc1c(N2CCN(C)CC2)c(=O)oc2cc(O)cc(OCCc3ccccn3)c12 | 48.2 | 152 |
| COc1cc(O)c2c(C)c(N3CCN(C)CC3)c(=O)oc2c1 | 46.1 | 99.8 |
| Cc1c(N2CCN(C)CC2)c(=O)oc2cc(O)cc(OCc3ccccn3)c12 | 44.2 | 116 |
